Experimental data taken from ChEMBL document CHEMBL3399927, “Identification of novel inhibitors of Aurora A with a 3-(pyrrolopyridin-2-yl)indazole scaffold” (Bioorg Med Chem, 2015).

Columns and labels:
[1] = Antiproliferative activity against human HL60 cells after 72 hrs by MTT assay; format: functional, cell-based; settings: HL-60, 72 h
How it was run: (§1)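 Cells grown in RPMI-1640 with heat-inactivated 10% FBS, penicillin 100 units/mL and streptomycin 100 μg/mL, at 37 °C under 20% O2, 5% CO2. Compounds dissolved in DMSO at 10.0 mg/mL (stock), then diluted. Cells were plated for 24 h, exposed to a range of concentrations for 72 h, and viability was read by MTT. IC50 is 50% absorbance inhibition versus control cells; means of three experiments.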

[2] = tested on: KB; test: Antiproliferative activity against human KB cells after 72 hrs by MTT assay; format: functional, cell-based; how it was run: as §1
[3] = Antiproliferative activity against human SMMC7721 cells after 72 hrs by MTT assay; format: functional, cell-based; settings: SMMC-7721, 72 h; how it was run: as §1
[4] = Antiproliferative activity against human HCT116 cells after 72 hrs by MTT assay; format: functional, cell-based; settings: HCT-116, 72 h; how it was run: as §1
[5] = tested on: A549; test: Antiproliferative activity against human A549 cells after 72 hrs by MTT assay; format: functional, cell-based; settings: A549, 72 h
[6] = biological target: T1, Serine/threonine-protein kinase Chk1 (Homo sapiens) (UniProt O14757); test: Inhibition of CHK1 (unknown origin) at 1 ug/ml relative to control
T1 sequence (whole entry): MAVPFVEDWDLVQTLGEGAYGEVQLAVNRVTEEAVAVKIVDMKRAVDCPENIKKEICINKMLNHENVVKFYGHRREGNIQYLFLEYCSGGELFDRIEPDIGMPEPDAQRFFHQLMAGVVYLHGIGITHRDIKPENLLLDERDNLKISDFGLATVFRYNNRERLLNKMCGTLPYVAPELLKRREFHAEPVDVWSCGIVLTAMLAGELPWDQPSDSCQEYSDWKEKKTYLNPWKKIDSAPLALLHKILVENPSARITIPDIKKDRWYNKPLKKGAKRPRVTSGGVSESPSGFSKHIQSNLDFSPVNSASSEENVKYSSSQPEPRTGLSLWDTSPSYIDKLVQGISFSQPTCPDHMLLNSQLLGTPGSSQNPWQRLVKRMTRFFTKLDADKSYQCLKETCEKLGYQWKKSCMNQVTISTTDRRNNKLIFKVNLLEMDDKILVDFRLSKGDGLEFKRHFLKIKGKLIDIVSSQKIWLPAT
How it was run: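 Fixed-concentration screen at 1 µg/mL using the luminescent ADP-Glo assay.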

[7] = biological target: Cyclin-dependent kinase 2 (Homo sapiens) (UniProt P24941); test: Inhibition of CDK2 (unknown origin) at 1 ug/ml relative to control
[8] = biological target: Dual specificity mitogen-activated protein kinase kinase 1 (Homo sapiens) (UniProt Q02750); test: Inhibition of MEK1 (unknown origin) at 1 ug/ml relative to control
[9] = biological target: Glycogen synthase kinase-3 beta (Homo sapiens) (UniProt P49841); test: Inhibition of GSK3beta (unknown origin) at 1 ug/ml relative to control
[10] = biological target: Serine/threonine-protein kinase B-raf (Homo sapiens) (UniProt P15056); test: Inhibition of BRAF (unknown origin) at 1 ug/ml relative to control
[11] = biological target: T2, Inhibitor of nuclear factor kappa-B kinase subunit beta (Homo sapiens) (UniProt O14920); test: Inhibition of IKKbeta (unknown origin) at 1 ug/ml relative to control
T2 sequence (whole entry): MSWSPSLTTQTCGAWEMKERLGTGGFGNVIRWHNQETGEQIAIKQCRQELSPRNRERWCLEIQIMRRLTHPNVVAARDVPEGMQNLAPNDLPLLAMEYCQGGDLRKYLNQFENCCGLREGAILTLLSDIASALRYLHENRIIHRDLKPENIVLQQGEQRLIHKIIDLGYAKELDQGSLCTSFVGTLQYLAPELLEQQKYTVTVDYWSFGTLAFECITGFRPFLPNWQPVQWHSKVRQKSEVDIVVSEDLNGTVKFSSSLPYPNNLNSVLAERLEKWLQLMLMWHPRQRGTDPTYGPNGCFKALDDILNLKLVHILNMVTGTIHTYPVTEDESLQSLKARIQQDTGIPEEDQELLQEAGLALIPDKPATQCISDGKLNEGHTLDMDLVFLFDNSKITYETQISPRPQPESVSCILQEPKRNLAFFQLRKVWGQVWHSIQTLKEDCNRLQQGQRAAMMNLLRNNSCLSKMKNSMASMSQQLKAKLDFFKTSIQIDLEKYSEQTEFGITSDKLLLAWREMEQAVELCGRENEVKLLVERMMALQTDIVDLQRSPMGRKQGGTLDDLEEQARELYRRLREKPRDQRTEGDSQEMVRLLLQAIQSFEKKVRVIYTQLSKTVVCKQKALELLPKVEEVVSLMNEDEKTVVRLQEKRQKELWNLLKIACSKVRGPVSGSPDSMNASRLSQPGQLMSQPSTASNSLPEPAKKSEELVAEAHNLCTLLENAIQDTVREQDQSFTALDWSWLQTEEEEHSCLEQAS

[12] = biological target: Protein kinase C (PKC) (Homo sapiens) (UniProt O94806+P41743+P17252+P05129+Q05655+P05771+Q05513+Q02156+P24723+Q15139+Q04759); test: Inhibition of PKC (unknown origin) at 1 ug/ml relative to control
How it was run: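 Fixed-concentration screen at 1 µg/mL with a Z'-LYTE kinase assay kit.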

[13] = Apparent permeability across apical to basolateral side in MDCK cells by HPLC; format: ADME, cell-based, Canis lupus familiaris; settings: dog
[14] = biological target: T3, Aurora kinase A (Homo sapiens, UniProt O14965); test: Inhibition of human full length Aurora A by Z'-LYTE assay
T3 sequence (O14965 whole entry): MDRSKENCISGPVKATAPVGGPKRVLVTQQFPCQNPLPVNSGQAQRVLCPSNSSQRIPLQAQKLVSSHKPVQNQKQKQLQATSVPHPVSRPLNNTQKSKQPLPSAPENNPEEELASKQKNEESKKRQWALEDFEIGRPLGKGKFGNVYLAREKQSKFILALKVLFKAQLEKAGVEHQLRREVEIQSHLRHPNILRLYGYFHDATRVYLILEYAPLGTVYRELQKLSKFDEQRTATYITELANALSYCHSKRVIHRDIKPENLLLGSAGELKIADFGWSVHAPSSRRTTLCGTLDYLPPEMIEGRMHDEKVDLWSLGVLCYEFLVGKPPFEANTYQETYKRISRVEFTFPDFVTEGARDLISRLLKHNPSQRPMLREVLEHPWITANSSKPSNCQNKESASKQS

[15] = biological target: T4, Aurora kinase A (Homo sapiens) (UniProt O14965); test: Inhibition of human full length Aurora A at 1 ug/ml by Z'-LYTE assay
T4 sequence (whole entry): T3 sequence (O14965 whole entry)

Sequence of Serine/threonine-protein kinase B-raf (Homo sapiens) (P15056 whole entry): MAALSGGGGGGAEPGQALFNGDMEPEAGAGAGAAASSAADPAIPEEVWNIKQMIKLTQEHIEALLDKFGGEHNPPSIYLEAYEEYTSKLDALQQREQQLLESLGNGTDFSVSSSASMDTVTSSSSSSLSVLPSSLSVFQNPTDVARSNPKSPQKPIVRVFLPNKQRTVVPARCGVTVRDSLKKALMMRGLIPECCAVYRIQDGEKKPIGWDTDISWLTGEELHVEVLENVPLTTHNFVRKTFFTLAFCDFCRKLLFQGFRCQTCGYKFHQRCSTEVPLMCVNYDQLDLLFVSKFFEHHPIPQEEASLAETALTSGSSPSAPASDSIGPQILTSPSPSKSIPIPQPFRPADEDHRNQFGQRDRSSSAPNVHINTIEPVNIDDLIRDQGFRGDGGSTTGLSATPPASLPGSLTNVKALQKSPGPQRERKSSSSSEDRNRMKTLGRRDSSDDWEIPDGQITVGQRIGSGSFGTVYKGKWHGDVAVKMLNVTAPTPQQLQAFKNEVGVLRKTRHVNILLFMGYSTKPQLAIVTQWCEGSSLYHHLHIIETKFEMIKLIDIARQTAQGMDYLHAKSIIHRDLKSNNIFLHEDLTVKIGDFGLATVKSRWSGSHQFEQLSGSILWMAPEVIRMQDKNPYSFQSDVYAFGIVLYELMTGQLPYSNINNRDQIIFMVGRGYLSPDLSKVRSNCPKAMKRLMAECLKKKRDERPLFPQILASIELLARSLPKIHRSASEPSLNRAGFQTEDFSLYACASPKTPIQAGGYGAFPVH
Sequence of Glycogen synthase kinase-3 beta (Homo sapiens) (P49841 whole entry, looked up): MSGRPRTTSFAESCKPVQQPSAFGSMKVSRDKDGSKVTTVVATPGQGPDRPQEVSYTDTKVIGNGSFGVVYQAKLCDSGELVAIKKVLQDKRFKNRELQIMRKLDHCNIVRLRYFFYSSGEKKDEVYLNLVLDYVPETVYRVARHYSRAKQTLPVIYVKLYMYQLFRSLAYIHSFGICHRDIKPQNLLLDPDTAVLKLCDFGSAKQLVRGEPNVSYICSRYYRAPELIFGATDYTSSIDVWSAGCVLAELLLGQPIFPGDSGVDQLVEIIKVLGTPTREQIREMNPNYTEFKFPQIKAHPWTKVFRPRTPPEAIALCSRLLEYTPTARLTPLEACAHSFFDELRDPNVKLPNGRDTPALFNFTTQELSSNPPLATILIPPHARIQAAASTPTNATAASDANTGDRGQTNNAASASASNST
Sequence of Dual specificity mitogen-activated protein kinase kinase 1 (Homo sapiens) (Q02750 whole entry): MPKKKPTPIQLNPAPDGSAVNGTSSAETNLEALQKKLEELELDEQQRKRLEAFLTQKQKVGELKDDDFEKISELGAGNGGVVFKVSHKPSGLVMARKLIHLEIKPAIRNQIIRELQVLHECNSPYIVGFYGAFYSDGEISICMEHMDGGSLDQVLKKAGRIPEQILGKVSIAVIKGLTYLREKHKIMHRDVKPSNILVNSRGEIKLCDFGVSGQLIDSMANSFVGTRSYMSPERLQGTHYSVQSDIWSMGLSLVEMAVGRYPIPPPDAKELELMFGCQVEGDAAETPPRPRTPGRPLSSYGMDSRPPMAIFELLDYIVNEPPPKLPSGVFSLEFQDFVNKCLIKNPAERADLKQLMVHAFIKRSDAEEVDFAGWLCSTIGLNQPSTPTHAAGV

Structure (SMILES)	IC50 [2] [µM]	IC50 [5] [µM]	inhibition [6] [%]	inhibition [7] [%]	inhibition [8] [%]	inhibition [9] [%]	inhibition [10] [%]	inhibition [11] [%]	inhibition [12] [%]	Papp A→B [13] [×10⁻⁶ cm/s]	IC50 [14] [µM]	inhibition [15] [%]	IC50 [1] [µM]	IC50 [3] [µM]	IC50 [4] [µM]
CN(C(=O)c1ccc([N+](=O)[O-])cc1)c1ccc2[nH]c(-c3n[nH]c4ccccc34)cc2n1	20.2	34.5	–	–	–	–	–	–	–	–	–	–	6.8	18.4	19.9
CN(C(=O)c1ccccc1)c1ccc2[nH]c(-c3n[nH]c4ccccc34)cc2n1	8.58	13.8	8.3	28.2	3.85	18.6	11.7	8.06	5.4	2.07	0.032	95.8	4.85	12.5	10.6
CN(C(=O)C(C)(C)C)c1ccc2[nH]c(-c3n[nH]c4ccccc34)cc2n1	8.39	24.4	–	–	–	–	–	–	–	–	–	–	4.99	22.2	18
CN(C(=O)c1ccco1)c1ccc2[nH]c(-c3n[nH]c4ccccc34)cc2n1	19.4	15.5	–	–	–	–	–	–	–	–	–	–	4.54	28.2	30
CN(C(=O)CCc1ccccc1)c1ccc2[nH]c(-c3n[nH]c4ccccc34)cc2n1	7.38	18.1	–	–	–	–	–	–	–	–	–	–	4.73	20.9	11.2
Cc1ccc(S(=O)(=O)N(C)c2ccc3[nH]c(-c4n[nH]c5ccccc45)cc3n2)cc1	9.5	27.1	–	–	–	–	–	–	–	–	–	–	3.03	16.3	13.3
COc1cccc(C(=O)N(C)c2ccc3[nH]c(-c4n[nH]c5ccccc45)cc3n2)c1	9.01	14.9	–	–	–	–	–	–	–	–	–	–	1.42	22	14.2
COc1ccc(NC(=O)N(C)c2ccc3[nH]c(-c4n[nH]c5ccccc45)cc3n2)cc1	–	–	–	–	–	–	–	–	–	–	–	–	0.0079	–	0.063
COc1ccc(S(=O)(=O)N(C)c2ccc3[nH]c(-c4n[nH]c5ccccc45)cc3n2)cc1OC	10.1	> 50	–	–	–	–	–	–	–	–	–	–	6.32	26.6	16.7
COc1ccc(S(=O)(=O)N(C)c2ccc3[nH]c(-c4n[nH]c5ccccc45)cc3n2)cc1	22.1	24.2	–	–	–	–	–	–	–	–	–	–	4.34	13	22.4
CN(c1ccc2[nH]c(-c3n[nH]c4ccccc34)cc2n1)S(=O)(=O)c1ccc(Cl)cc1	8.35	18.2	–	–	–	–	–	–	–	–	–	–	0.77	12.7	5.98
COc1ccc(C(=O)N(C)c2ccc3[nH]c(-c4n[nH]c5ccccc45)cc3n2)cc1	12.9	14.6	–	–	–	–	–	–	–	–	–	–	3.32	23.7	29.5
CN(C(=O)c1ccccc1)c1ccc2[nH]c(-c3n[nH]c4cc(C#N)ccc34)cc2n1	20.9	32.8	–	–	–	–	–	–	–	–	–	–	6.43	> 50	24
CC(=O)N(C)c1ccc2[nH]c(-c3n[nH]c4ccccc34)cc2n1	10.3	> 50	–	–	–	–	–	–	–	–	–	–	5.11	23.4	14.8
CCC(=O)N(C)c1ccc2[nH]c(-c3n[nH]c4ccccc34)cc2n1	9.3	15.7	–	–	–	–	–	–	–	–	–	–	6.13	33.5	10.8
COc1ccc(S(=O)(=O)N(C)c2ccc3[nH]c(-c4n[nH]c5ccccc45)cc3n2)c(OC)c1	10.2	25.9	–	–	–	–	–	–	–	–	–	–	5.18	10.8	21.8

Continued by falling IC50 [2], values first:

IC50 [2] [µM]	IC50 [5] [µM]	inhibition [6] [%]	inhibition [7] [%]	inhibition [8] [%]	inhibition [9] [%]	inhibition [10] [%]	inhibition [11] [%]	inhibition [12] [%]	Papp A→B [13] [×10⁻⁶ cm/s]	IC50 [14] [µM]	inhibition [15] [%]	Structure (SMILES)	IC50 [1] [µM]	IC50 [3] [µM]	IC50 [4] [µM]
7.22	9.65	–	–	–	–	–	–	–	–	–	–	CN(C(=O)c1ccc(F)cc1)c1ccc2[nH]c(-c3n[nH]c4ccccc34)cc2n1	1.21	9.15	9.27
7.15	19.7	–	–	–	–	–	–	–	–	–	–	CN(c1ccc2[nH]c(-c3n[nH]c4ccccc34)cc2n1)S(=O)(=O)c1ccc(Br)cc1	6.24	11.5	9.85
5.87	20.1	–	–	–	–	–	–	–	–	–	–	CN(c1ccc2[nH]c(-c3n[nH]c4ccccc34)cc2n1)S(=O)(=O)c1cccc([N+](=O)[O-])c1	3.66	5.07	13.6
5.59	9.59	–	–	–	–	–	–	–	–	–	–	CN(C(=O)c1ccccc1)c1ccc2[nH]c(-c3n[nH]c4cc(Cl)ccc34)cc2n1	5.62	11.3	13.1
4.38	19.4	–	–	–	–	–	–	–	–	–	–	COc1ccc(OC)c(S(=O)(=O)N(C)c2ccc3[nH]c(-c4n[nH]c5ccccc45)cc3n2)c1	0.84	4.28	8.4
2.4	14	–	–	–	–	–	–	–	–	–	–	CN(c1ccc2[nH]c(-c3n[nH]c4ccccc34)cc2n1)S(=O)(=O)c1ccccc1	3.7	12	6.74
1.78	4.25	–	–	–	–	–	–	–	–	–	–	CN(C(=O)c1ccc(Br)cc1)c1ccc2[nH]c(-c3n[nH]c4ccccc34)cc2n1	1.08	3.46	6.11
1.33	8	–	–	–	–	–	–	–	–	–	–	CN(c1ccc2[nH]c(-c3n[nH]c4ccccc34)cc2n1)S(=O)(=O)c1ccc(OC(F)(F)F)cc1	1.17	7.16	6.04
0.63	2.22	1	35.5	1.98	27.8	14.4	0.94	10.6	3.95	0.046	95	CN(C(=O)c1ccc(Cl)cc1)c1ccc2[nH]c(-c3n[nH]c4ccccc34)cc2n1	0.45	2.42	3
0.015	–	–	–	–	–	–	–	–	–	–	–	CC(=O)O[C@H]1C(=O)[C@@]2(C)[C@H]([C@H](OC(=O)c3ccccc3)[C@]3(O)C[C@H](OC(=O)[C@H](O)[C@@H](NC(=O)c4ccccc4)c4ccccc4)C(C)=C1C3(C)C)[C@]1(OC(C)=O)CO[C@@H]1C[C@@H]2O [PACLITAXEL]	0.0017	0.12	0.0049
